Screening data (PubChem BioAssay)
TLR4-MyD88 BLA = inhibitors of human TLR4-MyD88 binding; O00206+Q99836; HeLa CL3-4 TLR4/MyD88 BLA complementation, FRET ratio; inhibition, % at 8.4 µM; actives 0.18% (n = 200,000); AID 861; in the data active = inhibition above about 25%
ABHD5-PLIN5 inh = inhibitors of human ABHD5-perilipin-5 interaction | Q00G26+Q8WTS1 | Split G. princeps luciferase complementation, luminescence, 4 h | inhibition, % at 4 µM | actives 0.78% (n = 360,000) | AID 602281;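 active = inhibition above the mean inhibition across every tested compound plus 3 SD, cut at about 22% in these data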
NOD2 RIPK2 PPI = blocks binding of human NOD2 to RIPK2. O43353. CHO BLA complementation NOD2-RIPK2, CCF4 ratio. inhibition, % at 4.98 µM. actives 0.38% (n = 360,000); in the data active = inhibition above about 21%
Beta2AR agonist = agonists of human beta-2 adrenergic receptor inducing internalization. P07550. Am2.2-beta2AR cells, FAP receptor internalization, flow cytometry. response, % (concentration not given with the values). actives 0.43% (n = 340,000);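 active = response above a set limit, near 3 SD of response in nonfluorescent compounds, cut at about 42% in these data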
Dynein cargo inh = dynein cargo transport inhibition. 3617.4 mouse cells, GR-EGFP nuclear translocation imaging; test concentration mostly 20 µM; stimulated with dexamethasone, 1 µM; active compounds read low. z-score, hits read low. actives 0.47% (n = 220,000). AID 1381;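 active = plate z-score of nuclear minus cytoplasmic receptor signal below a set negative limit, without overly bright fluorescence or cell loss, cut at about -3.5 in these data, passing the limit was not always enough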;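 note: z-score of nuclear minus cytoplasmic ring GR-EGFP intensity difference per well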
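medium = tetracycline-free induction medium containing charcoal-stripped FBS | also added = 1.0 µM final dexamethasone stimulus | schedule = 48 h induction, 1 h compound, 30 min dex at 37 °C | technique = fixed, Hoechst-stained cells imaged at 10x for EGFP | measure = GR-EGFP nuclear translocation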
TLR9-MyD88 block = inhibitors of human TLR9-MyD88 binding; Q9NR96+Q99836; CHO BLA complementation TLR9-MyD88, CCF4 FRET ratio; inhibition, % at 4.98 µM; actives 0.21% (n = 340,000);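 active = inhibition above the mean over all tested compounds plus 3 SD, cut at about 21% in these data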
Target sequence (Q99836 whole entry, looked up): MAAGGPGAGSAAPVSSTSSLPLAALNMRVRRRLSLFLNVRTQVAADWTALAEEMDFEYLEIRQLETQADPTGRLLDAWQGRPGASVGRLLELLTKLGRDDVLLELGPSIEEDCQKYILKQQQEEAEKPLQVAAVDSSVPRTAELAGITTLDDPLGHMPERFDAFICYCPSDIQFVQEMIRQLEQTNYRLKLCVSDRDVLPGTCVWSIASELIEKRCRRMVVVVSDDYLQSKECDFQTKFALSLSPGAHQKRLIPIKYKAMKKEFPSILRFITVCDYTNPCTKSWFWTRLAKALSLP
Target sequence (Q9NR96 whole entry, looked up): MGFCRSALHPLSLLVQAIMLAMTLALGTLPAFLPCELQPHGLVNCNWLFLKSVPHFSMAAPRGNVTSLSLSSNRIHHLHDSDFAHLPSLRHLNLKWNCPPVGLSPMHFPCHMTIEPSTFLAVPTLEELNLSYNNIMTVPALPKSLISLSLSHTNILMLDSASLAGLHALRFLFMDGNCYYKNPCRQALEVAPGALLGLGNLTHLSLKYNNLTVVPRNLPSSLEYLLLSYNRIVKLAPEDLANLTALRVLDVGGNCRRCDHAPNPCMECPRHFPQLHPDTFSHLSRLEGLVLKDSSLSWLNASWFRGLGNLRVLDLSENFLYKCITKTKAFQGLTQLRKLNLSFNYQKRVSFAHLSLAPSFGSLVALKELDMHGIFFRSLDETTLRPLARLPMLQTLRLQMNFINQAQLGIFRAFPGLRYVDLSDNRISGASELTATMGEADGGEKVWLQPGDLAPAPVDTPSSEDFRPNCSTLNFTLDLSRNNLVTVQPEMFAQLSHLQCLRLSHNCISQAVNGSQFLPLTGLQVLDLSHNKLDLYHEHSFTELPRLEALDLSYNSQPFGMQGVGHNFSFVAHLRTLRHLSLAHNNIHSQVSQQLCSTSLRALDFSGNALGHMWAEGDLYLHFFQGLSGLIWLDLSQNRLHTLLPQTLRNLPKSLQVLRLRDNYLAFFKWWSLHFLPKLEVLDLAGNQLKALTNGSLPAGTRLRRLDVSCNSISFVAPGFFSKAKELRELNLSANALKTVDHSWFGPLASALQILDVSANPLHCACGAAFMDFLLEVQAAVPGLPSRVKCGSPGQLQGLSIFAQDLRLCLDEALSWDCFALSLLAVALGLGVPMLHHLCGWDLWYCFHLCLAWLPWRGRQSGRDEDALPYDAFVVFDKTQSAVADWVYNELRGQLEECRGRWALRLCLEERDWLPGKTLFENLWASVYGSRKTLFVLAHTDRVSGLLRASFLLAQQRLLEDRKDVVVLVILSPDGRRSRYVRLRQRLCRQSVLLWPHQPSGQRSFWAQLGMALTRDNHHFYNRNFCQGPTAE
ABHD5 PLIN5 conf = confirmation of human ABHD5-PLIN5 interaction inhibitors; shares compounds with ABHD5-PLIN5 inh; biochemical ABHD5-PLIN5 interaction, luminescence; inhibition, % at 4 µM; actives 67% (n = 2,200); in the data active = inhibition above about 23%
HNF4 counter = HNF4 split-luciferase signal hit, counter-screen; inhibition, % at 4 µM; shares compounds with ABHD5-PLIN5 inh; AID 651674; HNF4 dimerization, luminescence, biochemical; actives 77% (n = 2,200);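 active = mean inhibition across replicate wells exceeding the computed hit threshold, cut at about 13% in these data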;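 note: light from luciferase halves that rejoin when HNF4 fusion proteins dimerize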
Hits are given with their value; - = inactive; . = no result shown. Compounds with a hit are over-represented: about 1.6% of the library has one in this group of screens.

SMILES	TLR4-MyD88 BLA	ABHD5-PLIN5 inh	NOD2 RIPK2 PPI	Beta2AR agonist	Dynein cargo inh	TLR9-MyD88 block	ABHD5 PLIN5 conf	HNF4 counter
CC(=O)Oc1ccc(OC(C)=O)c2c1CC(C)=C(C)C2	.	31	-	-	-	-	32	24
Cc1ccc2c(c1)C(=O)C(=O)N2Cc1ccc(Cl)cc1	.	33.2	-	-	.	-	36.6	51.6
CCCS(=O)(=O)NC(=O)C1(C)CCCN(C(=O)c2ccc3ccccc3c2)C1 (configuration not stated)	.	-	-	.	.	.	.	.
COc1ccccc1Cc1c(-c2ccco2)nc2ccc(C)cn12	.	56	-	.	.	.	27	48
O=C1OC(/C(=C\Nc2cc(Cl)ccc2O)[N+](=O)[O-])c2ccccc21 (configuration not stated)	-	62	-	-	-	-	-	50
Cc1cccc(C)c1-n1nnnc1C(c1ccnc2ccccc12)N(C)Cc1ccccc1 (configuration not stated)	.	-	-	.	.	.	.	.
COc1cc2c3nnc(-c4ccccc4)c-3cn(Cc3ccc(F)cc3)c2cc1OC	-	-	-	-	-	-	.	.
Cc1ccc(CCNC(=O)CC2Oc3ccc(C)cc3NC2=O)cc1 (configuration not stated)	-	-	-	-	-	-	.	.
O=S(=O)(CCc1ccccc1)CS(=O)(=O)CCc1ccccc1	.	-	-	-	.	-	.	.
CCc1nc2c(OCc3ccccc3)cccn2c1N(C)C(C)=O	.	-	-	.	.	.	.	.
CC[C@@H](C)[C@@H]1CN([C@@H](CN2CCC[C@H]2CN2C(N)=NC[C@@H]2Cc2ccccc2)C(C)C)C(=N)N1CCCC1CCCC1	.	28	-	-	.	-	-	-
C=CCn1c(SCC(=O)NCC2CCCO2)nc2scc(-c3ccccc3)c2c1=O (configuration not stated)	.	-	-	-	.	-	.	.
Brc1ccc2nc(-c3ccco3)c(CC3CCCCC3)n2c1	.	24	-	.	.	.	28	38
O=C1OCCN1C(=O)[C@H]1[C@H](c2ccc(Cl)cc2)C(c2ccccc2)=NN1c1ccc(Br)cc1	.	-	-	-	.	-	.	.
O=c1c2c([N+](=O)[O-])cc([N+](=O)[O-])cc2sn1-c1ccc(Br)cc1	-	-	-	-	-	-	.	.
C#CCOCCOCCOCCNc1nc(N2CCN(C(=O)CCCCCCCCCCNC(=O)Cn3cc(C[C@@H](C)O)nn3)CC2)nc(N2CCN(C(=O)CCCCCCCCCCNC(=O)[C@H](CCCCN)n3cc(CCCC(=O)O)nn3)CC2)n1	.	36	-	-	.	-	-	14
CCOC(=O)C1=C(C)Nc2sc(C(=O)c3ccc(F)cc3)c(N)c2C1c1ccc(C(=O)OC)cc1 (configuration not stated)	-	-	-	-	-	-	.	.
CCN(CC)CCC(C)OC(c1ccccc1)c1ccccc1 (configuration not stated)	.	24	-	-	-	-	77	31
CN(C)CCOc1ccc(/C(=C(/CCCl)c2ccccc2)c2ccccc2)cc1	.	46	-	-	.	-	75	35
CCCCNc1c(-c2ccc(OC)c(SC3CCCCC3)c2)nc2cc(C)ccn12	.	-	-	-	.	-	.	.
Cc1cc(C)c2c(=O)n(CC(=O)Nc3cccc(F)c3)sc2n1	.	44.0	-	-	-	-	40.8	109.4
CCCCCCCCCC[n+]1cccc2c3ccccc3ccc21	-	27	-	-	-	-	-	-
Cc1ccc(CC2S/C(=C(/C#N)C(=O)NCc3ccco3)N(c3ccccc3)C2=O)cc1 (configuration not stated)	-	23	-	-	-	-	-	13
O=C1OC(/C(=C\Nc2ccc(F)cc2F)[N+](=O)[O-])c2ccccc21 (configuration not stated)	-	54	-	-	-	-	25	61
